KDM4C inh: KDM4C (human) demethylase inhibition; 0.15% of 96,000 active; GST-KDM4C 2-372, H3K9me3 peptide, LANCE TR-FRET; inhibition, % at 12.5 µM; Q9H3R0;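 active means mean replicate inhibition above about 25%, with at least 55% of replicates also reaching it, limit read from the data, passing the limit was not always enough; inconclusive means only one of those two conditions met; inactive means neither condition met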
Target sequence (Q9H3R0 2-372 limits assumed): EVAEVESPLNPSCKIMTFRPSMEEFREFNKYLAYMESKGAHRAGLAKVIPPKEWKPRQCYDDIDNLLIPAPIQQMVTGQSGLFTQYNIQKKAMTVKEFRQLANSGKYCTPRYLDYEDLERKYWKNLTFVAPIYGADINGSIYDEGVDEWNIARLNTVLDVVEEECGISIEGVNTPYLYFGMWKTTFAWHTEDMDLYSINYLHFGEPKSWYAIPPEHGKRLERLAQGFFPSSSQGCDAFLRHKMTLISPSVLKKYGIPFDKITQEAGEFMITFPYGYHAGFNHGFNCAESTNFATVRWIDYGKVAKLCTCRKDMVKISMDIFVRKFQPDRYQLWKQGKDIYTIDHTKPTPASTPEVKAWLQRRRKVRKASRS
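System – N-terminal GST-fused human GASC-1 (KDM4C) fragment, residues 2-372 · Input – enzyme final amount 10 nM · Technique – LANCE TR-FRET, Eu antibody, ULight-streptavidin, EDTA, ex 340 nm, em 618/671 nm · Medium – HEPES buffer, pH 7.5, plus ascorbate · Incubation – enzyme reaction 30 min, then detection 60 min, both room temperature · Reagent – H3K9me3 peptide with Fe(II)/2OG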
IDH1 R132H inh: IDH1 R132H (human) inhibition | IDH1 R132H reductase, diaphorase/resazurin fluorescence, 60 min | O75874 | inhibition, % at 10 µM | 0.18% of 70,000 active; in the data active means inhibition above about 34%; inconclusive means no clear call, values can overlap the other calls; inactive means below about 11%;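 further: 0% = DMSO and 100% = no enzyme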
T cruzi growth-1: T. cruzi proliferation inhibition | 5.9% of 77,000 active | AID 624255 | inhibition, % at 8.34 µM | T. cruzi beta-gal in NIH3T3, GalScreen luminescence, 90 h;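 active means mean inhibition above about 93%, with at least 55% of replicates each passing it, limit read from the data, passing the limit was not always enough; inconclusive means only one of those two conditions holds; inactive means neither condition holds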
T cruzi growth-2: Trypanosoma cruzi proliferation inhibition. AID 651739. T. cruzi beta-gal in NIH3T3, GalScreen luminescence, 90 h. 72% of 5,600 active. shares compounds with T cruzi growth-1. inhibition, % at 8.35 µM;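 active means mean replicate inhibition above about 95% and at least 55% of replicates individually reaching it, limit read from the data; inconclusive means only one of the two criteria is met; inactive means neither criterion is met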
T cruzi growth-3: blocks T. cruzi growth in NIH3T3 host cells; 21% of 5,600 active; shares compounds with T cruzi growth-1; T. cruzi beta-gal in NIH3T3, GalScreen luminescence, 90 h; inhibition, % at 2.09 µM; AID 651740;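 active means mean inhibition above about 95%, with at least 55% of replicates also reaching it, limit read from the data; inconclusive means meets just one of the two conditions; inactive means meets neither condition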;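 further: plate controls were neutral control median for no effect and positive control median for full effect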
3T3 cytotox: kills mouse NIH/3T3 fibroblasts; shares compounds with T cruzi growth-1; NIH/3T3 viability, CellTiter-Glo ATP luminescence, 90 h; cytotoxicity (signal decrease), % at 8.35 µM; 14% of 5,600 active; AID 651742;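 active means mean signal decrease across replicates above about 35% based on untreated-well scatter, with enough replicates individually passing, limit read from the data; inconclusive means no rule stated though some were filed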;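 further: 0% = median of neutral control wells and 100% = median of positive control wells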
3T3 cytotox 2: NIH/3T3 (mouse) viability loss; shares compounds with T cruzi growth-1; NIH/3T3 viability, CellTiter-Glo ATP luminescence, 90 h; inhibition, % at 24.9 µM; 56% of 5,600 active; AID 651744;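 active means mean loss of cell viability signal at or above a set limit, and enough replicates individually reaching it; inconclusive means meets only the mean limit or only the replicate share; inactive means meets neither condition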;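 further: 0% = median of neutral control wells and 100% = median of positive control wells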
An asterisk follows results filed as active; ? = inconclusive; . = not tested or not shown. The full list was thinned out, with hits kept by preference.

SMILES	KDM4C inh	IDH1 R132H inh	T cruzi growth-1	T cruzi growth-2	T cruzi growth-3	3T3 cytotox	3T3 cytotox 2
CC(C)C#Cc1ccc2c(c1)O[C@@H](CN(C)CC1CCOCC1)[C@@H](C)CN([C@H](C)CO)S2(=O)=O	1	-1	54	.	.	.	.
O=C(NC[C@@H]1N[C@@H](CO)[C@H]1c1ccc(C2=CCCC2)cc1)c1ccccc1	-2	.	40	.	.	.	.
CC(=O)N(C)C[C@H]1Oc2cc(C#CCC(C)C)ccc2S(=O)(=O)N([C@@H](C)CO)C[C@H]1C	-1	-1	10	.	.	.	.
C/C=C/c1ccc2c(c1)O[C@H](CN(C)Cc1cccnc1)[C@@H](C)CN([C@@H](C)CO)S2(=O)=O	-1	5	114*	103*	105*	27	54*
O=C(NCC[C@H]1CC[C@@H](NC(=O)C2CCC2)[C@H](CO)O1)c1cnccn1	-1	0	184*	56	5	-7	10
C[C@@H]1CCCCO[C@H](CN(C)S(=O)(=O)c2ccc(Cl)cc2)[C@H](C)CN([C@H](C)CO)C(=O)c2cc(NS(=O)(=O)c3ccc(F)cc3)ccc2O1	1	0	88	.	.	.	.
O=C(NCC1CC1)[C@H]1[C@H](CO)[C@H]2Cn3c(ccc(C4=CCCCC4)c3=O)[C@H]2N1Cc1ccccc1F	3	.	99*	88	17	9	66*
O=C(c1ccc(F)cc1)N1CCCCN2[C@H](CO)[C@@H](c3ccc(C#CC4(O)CCCC4)cc3)[C@@H]2C1	-2	.	78	.	.	.	.
O=C(C[C@@H]1CC[C@@H]2[C@H](COC[C@H](O)CN2S(=O)(=O)c2ccc(F)cc2)O1)NCC1CCCCC1	-1	.	?	2	1	-8	21
O=C(Nc1cccc(F)c1)N1CCCCN2[C@H](CO)[C@H](c3ccc(C#CC4CC4)cc3)[C@H]2C1	-1	.	102*	98*	100*	122*	104*
OC[C@H]1[C@H](c2ccc(C#CC3(O)CCCC3)cc2)[C@@H]2CN(Cc3ccncc3)CCCCN12	4	.	6	.	.	.	.
C[C@H](CO)N1C[C@H](C)[C@@H](CN(C)CC2CCOCC2)Oc2cc(C#Cc3ccccc3F)ccc2S1(=O)=O	3	2	122*	99*	103*	-25	43*
O=C(Nc1ccccc1F)N1CC2(C1)[C@H](c1ccccc1)[C@@H](CO)N2C(=O)CC1CC1	-1	.	.	.	.	.	.
COc1cccc(S(=O)(=O)N(C)C[C@@H]2Oc3ncc(C#CC(C)C)cc3C(=O)N([C@@H](C)CO)C[C@H]2C)c1	-1	-34	88	.	.	.	.
COc1ccc(S(=O)(=O)N(C)C[C@H]2Oc3ccc(NC(=O)C4CC4)cc3C(=O)N([C@H](C)CO)C[C@H]2C)cc1	0	-2	39	.	.	.	.
C[C@H]1CN([C@@H](C)CO)S(=O)(=O)c2ccc(/C=C/c3ccccc3)cc2O[C@@H]1CN(C)Cc1cccnc1	.	0	102	.	.	.	.
CC[C@@H]1/C=C(\C)C[C@H](C)C[C@H](OC)[C@H]2O[C@@](O)(C(=O)C(=O)N3CCCC[C@H]3C(=O)O[C@H](/C(C)=C/[C@@H]3CC[C@@H](O)[C@H](OC)C3)[C@H](C)[C@@H](O)CC1=O)[C@H](C)C[C@@H]2OC	.	0	.	.	.	.	.
N#C[C@H]1[C@H](c2ccc(-c3ccccc3)cc2)[C@H](CO)N1C(=O)Cc1ccncc1	-4	.	102*	110*	40	-4	?
CC(NS(=O)(=O)c1ccc(Cl)cc1)C(=O)Nc1cccc([N+](=O)[O-])c1 (centres undefined)	.	0	.	.	.	.	.
COc1cc2c(cc1OC)C1Cc3ccc(OC)c(OC)c3CN1CC2 (centres undefined)	.	-2	.	.	.	.	.

Compound activity deposited in PubChem by Broad Institute.
